{"source": "paper PMC8599380", "about": "(European Journal of Drug Metabolism and Pharmacokinetics, 2021)", "key": {"[1]": {"assay": "Population pharmacokinetic model", "format": "in vivo, human", "method_in_brief": "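Patients dosed orally three or four times weekly; 28-day cycles of 3 weeks dosing then 7 days off. Plasma sampled pre-dose to 24 h on day 1, 5 and/or 19 (882 concentrations). FOCE-I estimation; lag-time and transit absorption models tested; exponential IIV; additive residual error on log data. Median-normalized power covariate models; forward P<0.05, backward P 0.01; bootstrap evaluation.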"}, "[2]": {"conditions": "cited from earlier work"}, "[3]": {"conditions": "cited from earlier work", "remark": "listed apart in the source"}, "[4]": {"conditions": "mouse plasma; cited from earlier work"}, "[5]": {"test_system": "patients with hematologic and solid tumor malignancies", "conditions": "cited from earlier work"}, "[6]": {"conditions": "oral flat dose, preliminary phase 1 data"}}, "note": "Like-named read-outs stand apart in the source and are kept apart here.", "data": [{"smiles": "CC(C)[C@H](C(=O)Nc1ccc(C(=O)NO)cc1)c1ccccc1", "note": "[REC-2282]", "values": [{"measurement": "variability in dose-normalized AUC", "setting": "[1]; 55 patients, 20 mg to 80 mg", "result": 24.1, "unit": "%"}, {"measurement": "variability in dose-normalized Cmax", "setting": "[1]; 55 patients, 20 mg to 80 mg", "result": 29.6, "unit": "%"}, {"measurement": "dose proportionality of pharmacokinetics", "setting": "[1]; flat doses 20 mg to 80 mg", "result": "dose-proportional"}, {"measurement": "oral bioavailability", "setting": "[2]; mice, preclinical, ref unpublished data", "result": 26, "unit": "%"}, {"measurement": "dose recovered in urine", "setting": "[2]; mouse urine", "result": 1.4, "unit": "%"}, {"measurement": "dose recovered in urine", "setting": "[3]; rat urine", "result": 5, "unit": "%"}, {"measurement": "oral bioavailability", "setting": "[3]; rats, preclinical, ref unpublished data", "result": 100, "unit": "%"}, {"measurement": "bound to plasma proteins", "setting": "[4]", "result": 96, "unit": "%"}, {"measurement": "clinical response", "setting": "[5]; 27 patients enrolled", "result": "minimal response to progressive disease"}, {"measurement": "most common adverse event", "setting": "[5]; 27 patients enrolled", "result": "dose-dependent cytopenias"}, {"measurement": "observed dose-limiting toxicities", "setting": "[5]", "result": "grade 4 thrombocytopenia, febrile neutropenia and grade 3 neutropenia with infection and grade 4 psychosis"}, {"measurement": "coefficient of variation (CV) in apparent oral clearance among dose levels", "setting": "[5]; [6]", "result": "36 to 76", "unit": "%"}, {"measurement": "coefficient of variation (CV) in peak concentrations among dose levels", "setting": "[5]; [6]", "result": "24–66%"}, {"measurement": "median progression-free survival", "setting": "[5]; patients with NF2 and meningiomas", "result": 9.1, "unit": "months"}, {"measurement": "median progression-free survival", "setting": "[5]; solid tumors", "result": 3.6, "unit": "months"}]}]}
